This sample holds only a part of the variants without activity.
B1: tRNA (parent)
chain: CUCUCGGUAGCCAAGUUGGUUUAAGGCGCAAGACUUUAAUUUAUCACUACGAAAUCUUGAGAUCGGGCGUUCGACUCGCCCCCGGGAGAUUUUUUCCUCGAGCAA

Variants of: B1
Assay: nonsense suppression (GFP-seq) (ratio to wild type); higher = more function; SUP4oc tRNA, yeast GFP reporter sort-seq
How it was run: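 Yeast carrying genome-integrated SUP4oc tRNA variants from a library with ~3% random mutations were grown in raffinose/galactose medium with 80 mg/L adenine. Each strain also carried a galactose-driven GFP ochre reporter and RFP. Cells were sorted into GFP/RFP bins, and each bin was Illumina-sequenced (phred ≥30). Nonsense suppression (GFPSEQ) is the bin median GFP/RFP, weighted by each variant's estimated cell share per bin, relative to wild-type SUP4oc; variants needed ≥100 reads and ≥30 cells.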

CUCUCGGUAGCCAAGGUGGUUUAAGGCGCAAGACUUUAAUUUAUCACUACGAAAUAUGGCGAUCGGGCGUUCGACUCGCCCCCGGGAGAUUUUUUCCUCGAGCAA [U16G C56A U58G A60C] and CUCUCGGUAGCCAAGCUGGUUUAAGGCGCAAGACUUUAAUUUAUCACUACGAAAUCUUGGGAUCGGGCGUUCGACUCGCCCCCGGCAGAUUUUUUCCUCGAGCAA [U16C A60G G86C] cannot be ordered by nonsense suppression: ≤ 0.026 for the first, ≤ 0.026 for the second.

Going from CUCUCGGUAGCCAAGUGGGUUUAAGGCGCAAGUCUUUAAUUUAUCACUACGAAAUCUUGAGACCCGGCGUUCGACUCGCCCCCGGGAGAUUUUUUCCUCGAGCAA [U17G A33U U63C G65C] to CUCUCGGUAGCCAAGUCGGUUUAAGGCGCGAGACUUUAAUUUAUCACUACGAAAUCUUGAGAUCGGGCGUUCGACUCGCCCCCGGGAGAUUUUUUCCUCGAGCAA [U17C A30G], the nonsense suppression rises from ≤ 0.026 to 0.326.

First: CUCUCGGUAGCCAAGUUGGUGCAAGGCGCAAGACUUUAAUUUAUCACUACGAAAUCUUGAGAUCGGGCGUUCGACUCGCCCUCGGGAGAUUUUUUCCUCGAGCAA [U21G U22C C82U]
Second: CUCUCGGUAGCCAAGUUGGUAUAAGGCGCGAGACUUUAAUUUAUCACUACGAAAUCUUGAGAUCGGGCGUUCGACUCGCCCCCGGGAGAUUUUUUCCUCGAGCAA [U21A A30G]
The nonsense suppression of the first is lower: 0.199 for the first, 0.42 for the second.

Compared with CUCUCAGUAGCCGAGUUGGUUUAAGGCGCAAGACUUUAAUUUAUCACUACGAAAUCUUGAGAUCGGGCGUUCGACUCGCCCCCGGGAGAUUUUUUCCUCGAGCAA [G6A A13G], CUCUCGGUAGCCAAAUUGGUUUAAGGCGCAAGACUUUAAUUUAUCACUACGAAAUCUUGAGAUCGGGCGUUCGACUCGCCCCCGGGAGAUUUUUUCCUCGAGCAA [G15A] is higher in nonsense suppression: ≤ 0.026 for the first, 0.188 for the second.

Going from CUCGCGGUAGCCAAGUUGGAUUAAGGCGCAAGACUUUAAUUUAUCACUACGAAAUCUUGAGAUCGGGCGUUCGACUCGCCCCCGGGAGAUUUUUUCCUCGAGCAA [U4G U20A] to CUCUCGGUAGCCACGUUGGUUUAAGGCGCAAGACUUUAAUUUAUCACUACGAAAUCUUGAGAUCGGGCGUACGACUCGCCCCCGGGAGAUUUUUUCCUCGAGCAA [A14C U71A], the nonsense suppression falls from 0.0644 to ≤ 0.026.

First: CUCUCGGUUGCCAAGUUGGUUUAAGGCGCAAGACUUUAAUUUAUCACUACGAAAUCUUGAGAUCGGGCGUUCGACUCGCCACCGGGAGAUUUUUUCCUCGAGCAA [A9U C81A]
Second: CUCUCGGUUGCCAAGUUGGUUUAAGGCGCAAGACUUUAAUUUAUCACUACGAAAUCUUGAGAUCGGGCGUUCGACUCGCCUCCGGGAGAUUUUUUCCUCGAGCAA [A9U C81U]
The nonsense suppression of the first is lower: ≤ 0.026 for the first, 0.0272 for the second.

Going from CUCUCGGUUGCCAAGUUCGUUUAAGGCGCAAGACUUUAAUUUAUCACUACGAAAUCUUGAGAUCGGGCGUUCGACUCGCCCCCGGGAGAUUUUUUCCUCGAGCAA [A9U G18C] to CUCUCGGUAGCCAAGUUGGUUUAAGGCCCAAGACUUUAAUUUAUCACUACGAAAUCUUGAGAUUGGGCGUUCGACUCGCCCCCGGGAGAUUUUUUCCUCGAGCAA [G28C C64U], the nonsense suppression rises from ≤ 0.026 to 0.0765.

First: CUCUCGGUAGCCAAGUUGGUUUAAGGCGCAUGACUUUAAUUUAUCACUACGAAAUCUUGAUAUCGGGCGUUCGACUCGCCCCCGGGAGAUUUUUUCCUCGAGCAA [A31U G61U]
Second: CUCUCGUUAGCCAAGUUGGUUUAAGGCGCAAGACUUUAAUUUAUCACUACGAAAUUUUGAGAUCGGGCGUUCGACUCGCCCCCGGGAGAUUUUUUCCUCGAGCAA [G7U C56U]
The nonsense suppression of the first is higher: 0.0345 for the first, ≤ 0.026 for the second.

Compared with CUCUCGGUAGCCUAGUUGGUUUAAGGCGCAAGACUUUAAUUUAUCACUACGAAAUCUUGAGAUCGGGCGUUCGACUUGCCCCCGGGAGAUUUUUUCCUCGAGCAA [A13U C77U], CUCUCGGUAGCCUAGUUGGUUUAAGGCGCAAGACUUUAAUUUAUCACUACGAAAUCUUGAGAUCGGGCGUUCGACUCUCCCCCGGGAGAUUUUUUCCUCGAGCAA [A13U G78U] is higher in nonsense suppression: 0.0452 for the first, 0.236 for the second.

First: CUCUCGGUAGCCAAGUUGGUUUAAGGCGUGAGACUUUAAUUUAUCACUACGAACUCUUGAGAUCGGGCGUUCGAAUCGCCCCCGGGAGAUUUUUUCCUCGAGCAA [C29U A30G A54C C75A]
Second: CUCUAGGUAGCCAAGUUGGUUUAAGGCGCAAGACUUUAAUUUAUCACUACGAAAUCUUGAGAUCGGGCGUUCGACUCUCCCCCGGGAGAUUUUUUCCUCGAGCAA [C5A G78U]
The nonsense suppression of the first is higher: 0.0386 for the first, 0.0303 for the second.

Going from CUCUCGGUAGCCAAGUUGGUUGAAGGCGCAUGACUUUAAUUUAUCACUACGAAAUCUUGAGAUCGGGCGUUCGACUCGCCCCCGGGAGAUUUUUUCCUCGAGCAA [U22G A31U] to CUCUCUGUAGCCAAGUUGGUUUAAGGCGCAAGACUUUAAUUUAUCACUACGAAAUCUUGAGAUCGGGCGCUCGACUCGCCCCCGGGAGAUUUUUUCCUCGAGCAA [G6U U70C], the nonsense suppression falls from 0.0872 to ≤ 0.026.

CUCUCGGUAGCCACGUUGGUUUAAGGCGCAAGACUUUAAUUUAUCACUACGAAAUCUUGAGAGCGGGCGUUCGACUCGCCCCCGGGCGAUUUUUUCCUCGAGCAA [A14C U63G A87C] and CUAUCGGUAGCGAAGUUUGGUUAAGGCGCAAGACUUUAAUUUAUCACUACGAAAUCUUGAUAUCGGGCGGUCGAGUCGCCCCCGGGAGAUUUUUUCCUCGAGCAA [C3A C12G G18U U20G G61U U70G C75G] cannot be ordered by nonsense suppression: ≤ 0.026 for the first, ≤ 0.026 for the second.

Compared with CUCUCGGUAGCCAAGUUGUUUUAAGGCACAAGACUUUAAUUUAUCACUACGAAAUGUUGAGAUCGGGCGUUCGACUCGCCCCCGGGAGAUUUUUUCCUCGAGCAA [G19U G28A C56G], CUCUCGGUAGCCAAGUUGGUGCAAGGCGCAAGACUUUAAUUUAUCACUACGAAAUCUUGAGAUCGGGCGUUCGACUCGCCCCCGGGAGAUUUUUUCCUCGAGCAA [U21G U22C] is higher in nonsense suppression: ≤ 0.026 for the first, 1.09 for the second.

For UUCUCCGUAUCCAAGUUGGUUUAAGGCGCAAGACUUUAAUUUAUCACUACGAAAUCUCGAGAUCGGGCGUUCGACUCGCCCCCGGGAGAUUUUUUCCUCGAGCAA [C1U G6C G10U U58C], the nonsense suppression was ≤ 0.026.

Source: the RNAGym collection of RNA variant scans (doi:10.1101/gad.245936.114)
